Laboratory results from ChEMBL document CHEMBL3580571, “Bis-arylidene oxindole-betulinic Acid conjugate: a fluorescent cancer cell detector with potent anticancer activity” (ACS Med Chem Lett, 2015).
Calls of active or inactive are those of the source. The calls are words filed in the database; no cut-off is given here.

How the values were obtained:
[1] = Cellular uptake in mouse NIH/3T3 cells at 2 uM after 4 hrs by fluorescence microscopic analysis; assay type: ADME, cell-based; details: nih3t3, 4 h
How it was run: (§1)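 Live cells were examined by fluorescence microscopy for uptake of the intrinsically fluorescent molecules, with untreated cells as control. Uptake was also quantified as % uptake per microgram of cellular protein. Fluorescence values were normalized to the absorption values of each molecule because their absorptivities differ.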

[2] = Cellular uptake in mouse B16F10 cells at 2 uM after 4 hrs by fluorescence microscopic analysis; assay type: ADME, cell-based; details: b16-f10, 4 h; how it was run: as §1
[3] = Cellular uptake in human PANC1 cells at 2 uM after 4 hrs by fluorescence microscopic analysis; assay type: ADME, cell-based; details: panc-1, 4 h; how it was run: as §1
[4] = Cytotoxicity against mouse B16F10 cells assessed as cell killing effect after 72 hrs by MTT assay; assay type: functional, cell-based; details: B16-F10, 72 h
How it was run: (§2)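 Cells were treated continuously for 72 h. Cytotoxicity is reported as IC50 in μM.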

MDA-MB-231 = assay: Cytotoxicity against human MDA-MB-231 cells assessed as cell killing effect after 72 hrs by MTT assay; assay type: functional, cell-based; details: MDA-MB-231, 72 h; how it was run: as §2
[5] = Cytotoxicity against human PANC1 cells assessed as cell killing effect after 72 hrs by MTT assay; assay type: functional, cell-based; details: PANC-1, 72 h; how it was run: as §2
A549 = assay: Cytotoxicity against human A549 cells assessed as cell killing effect after 72 hrs by MTT assay; assay type: functional, cell-based; details: A549, 72 h; how it was run: as §2
[6] = Induction of reactive oxygen species generation in mouse NIH/3T3 cells at 2 uM after 36 hrs by DCFDA dye-based fluorescence microscopic analysis; assay type: cell-based; details: nih3t3, 36 h
How it was run: (§3)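 Treated cells were imaged for ROS by fluorescence microscopy at 20× magnification, with untreated cells as control.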

B16-F10 [7] = assay: Induction of apoptosis in mouse B16F10 cells assessed as early apoptotic cells at 2 uM after 45 hrs by annexinV-FITC/propidium iodide staining-based flow cytometric analysis (reference value: 0.1%); assay type: functional
How it was run: (§4)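 Treated B16F10 cells were double-stained with annexin V and propidium iodide and analysed by flow cytometry, with untreated cells as control. Quadrants: Q1 PI-only (necrotic); Q2 double-positive (post-apoptotic); Q4 annexin-only (apoptotic); Q3 double-negative (healthy).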

B16-F10 [8] = assay: Induction of apoptosis in mouse B16F10 cells assessed as late apoptotic cells at 2 uM after 45 hrs by annexinV-FITC/propidium iodide staining-based flow cytometric analysis (reference value: 0.8%); assay type: functional; how it was run: as §4
B16-F10 [9] = assay: Induction of apoptosis in mouse B16F10 cells assessed as necrotic cells at 2 uM after 45 hrs by annexinV-FITC/propidium iodide staining-based flow cytometric analysis (reference value: 9%); assay type: functional; how it was run: as §4
B16-F10 [10] = assay: Induction of apoptosis in mouse B16F10 cells assessed as viable cells at 2 uM after 45 hrs by annexinV-FITC/propidium iodide staining-based flow cytometric analysis (reference value: 90.1%); assay type: functional; details: B16-F10, 45 h, read-out: Activity; how it was run: as §4
[11] = Cytotoxicity against mouse NIH/3T3 cells assessed as cell killing effect after 72 hrs by MTT assay; assay type: cell-based; details: NIH3T3, 72 h; how it was run: as §2
B16-F10 [12] = assay: Induction of reactive oxygen species generation in mouse B16F10 cells at 2 uM after 36 hrs by DCFDA dye-based fluorescence microscopic analysis; assay type: functional, cell-based; how it was run: as §3
MCF7 = assay: Cytotoxicity against human MCF7 cells assessed as cell killing effect after 72 hrs by MTT assay; assay type: functional, cell-based; details: MCF7, 72 h; how it was run: as §2
OVCAR-3 = assay: Cytotoxicity against human OVCAR3 cells assessed as cell killing effect after 72 hrs by MTT assay; assay type: functional, cell-based; details: OVCAR-3, 72 h; how it was run: as §2
CHO = assay: Cytotoxicity against CHO cells assessed as cell killing effect after 72 hrs by MTT assay; assay type: cell-based; details: Cricetulus griseus; how it was run: as §2

With `COc1ccc(CN2C(=O)/C(=C(/c3ccc(O)cc3)c3ccc(OCCCN)cc3)c3ccccc32)cc1` the Drug uptake [1] was “Not Active”, the Drug uptake [2] was “Active” and the Drug uptake [3] was “Active”. It also gave an IC50 [4] of over 20 µM, an IC50 (MDA-MB-231) of over 20 µM and an IC50 [5] of over 20 µM. For the same compound, the IC50 (A549) was 1.36 µM, the Activity [6] was “Non-toxic” and the Activity (B16-F10 [7]) was 0%. For the same compound, the Activity (B16-F10 [8]) was 0.9%, the Activity (B16-F10 [9]) was 8.4% and the viability at 2 µM (B16-F10 [10]) was 90.7%.

For `COc1cccc2c1C(=O)c1c(O)c3c(c(O)c1C2=O)C[C@@](O)(C(=O)CO)C[C@@H]3O[C@H]1C[C@H](N)[C@H](O)[C@H](C)O1` [DOXORUBICIN], the Drug uptake [1] was “Active”, the Drug uptake [2] was “Active” and the Drug uptake [3] was “Active”. It also gave an IC50 [4] of 0.663 µM, an IC50 [5] of 1.03 µM and an IC50 [11] of 7.21 µM. The Activity (B16-F10 [12]) was “Active”, the Activity [6] was “Toxic” and the Activity (B16-F10 [7]) was 1.1%. It also gave an Activity (B16-F10 [8]) of 21.4%, an Activity (B16-F10 [9]) of 34.1% and a viability at 2 µM (B16-F10 [10]) of 43.4%.

With `C=C(C)[C@@H]1CC[C@]2(C(=O)NCCCNC(=S)Nc3ccc4c(c3)C(=O)OC43c4ccc(O)cc4Oc4cc(O)ccc43)CC[C@]3(C)[C@H](CC[C@@H]4[C@@]5(C)CC[C@H](O)C(C)(C)[C@@H]5CC[C@]43C)[C@@H]12` the Drug uptake [1] was “Not Active”, the Drug uptake [2] was “Active” and the Drug uptake [3] was “Active”. For the same compound, the IC50 [4] was 20 µM, the IC50 [5] was 9.78 µM and the IC50 [11] was over 20 µM.

With `C=C(C)[C@@H]1CC[C@]2(C(=O)NCCCOc3ccc(/C(=C4\C(=O)N(Cc5ccc(OC)cc5)c5ccccc54)c4ccc(O)cc4)cc3)CC[C@]3(C)[C@H](CC[C@@H]4[C@@]5(C)CC[C@H](O)C(C)(C)[C@@H]5CC[C@]43C)[C@@H]12` the Drug uptake [1] was “Not Active”, the Drug uptake [2] was “Active” and the Drug uptake [3] was “Active”. For the same compound, the IC50 (MCF7) was 7.4 µM, the IC50 [4] was 2.3 µM and the IC50 (OVCAR-3) was 6.05 µM. The IC50 (MDA-MB-231) was 1.26 µM, the IC50 [5] was 2.63 µM and the IC50 (A549) was 2.56 µM. For the same compound, the IC50 (CHO) was over 20 µM, the IC50 [11] was over 20 µM and the Activity (B16-F10 [12]) was “Active”. The Activity [6] was “Non-toxic”, the Activity (B16-F10 [7]) was 3.8% and the Activity (B16-F10 [8]) was 54.6%. For the same compound, the Activity (B16-F10 [9]) was 5% and the viability at 2 µM (B16-F10 [10]) was 36.6%.

With `COc1ccc(CN2C(=O)C(=C(c3ccc(O)cc3)c3ccc(O)cc3)c3ccccc32)cc1` the Drug uptake [1] was “Active”, the Drug uptake [2] was “Active” and the Drug uptake [3] was “Active”. It also gave an IC50 (MCF7) of over 20 µM, an IC50 [4] of over 20 µM and an IC50 (OVCAR-3) of over 20 µM. It also gave an IC50 (MDA-MB-231) of over 20 µM, an IC50 [5] of over 20 µM and an IC50 (CHO) of over 20 µM. For the same compound, the IC50 [11] was over 20 µM, the Activity [6] was “Non-toxic” and the Activity (B16-F10 [7]) was 0.2%. The Activity (B16-F10 [8]) was 1.7%, the Activity (B16-F10 [9]) was 5.1% and the viability at 2 µM (B16-F10 [10]) was 93%.

`C=C(C)[C@@H]1CC[C@]2(C(=O)O)CC[C@]3(C)[C@H](CC[C@@H]4[C@@]5(C)CC[C@H](O)C(C)(C)[C@@H]5CC[C@]43C)[C@@H]12` [BETULINIC ACID] gave an IC50 (MCF7) of 10.5 µM, an IC50 [4] of over 20 µM and an IC50 (OVCAR-3) of 8.37 µM. The IC50 (MDA-MB-231) was over 20 µM, the IC50 [5] was 10.2 µM and the IC50 (A549) was over 20 µM. For the same compound, the IC50 (CHO) was over 20 µM, the IC50 [11] was over 20 µM and the Activity (B16-F10 [12]) was “Active”. The Activity [6] was “Non-toxic”, the Activity (B16-F10 [7]) was 0.3% and the Activity (B16-F10 [8]) was 0.9%. For the same compound, the Activity (B16-F10 [9]) was 0% and the viability at 2 µM (B16-F10 [10]) was 98.8%.
